Measured values from ChEMBL document CHEMBL4138284, “Biomimetic Stereoselective Sulfa-Michael Addition Leads to Platensimycin and Platencin Sulfur Analogues against Methicillin-Resistant Staphylococcus aureus” (J Nat Prod, 2018).
In brackets after ≈: the same amount, converted by molar mass.

test system: Staphylococcus aureus; assay: Antibacterial activity against methicillin-resistant Staphylococcus aureus isolate 7 incubated overnight by agar dilution method; assay type: functional
How it was run: (§1)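 MIC by agar dilution. Strains were grown overnight in LB broth and diluted, then about 10^4 CFU (2 μL spots) were spotted onto LB agar plates containing test compound at 0.5 to 8 μg mL−1 agar. Plates were incubated overnight at 37 °C and inspected for growth. Clinical MSSA and MRSA isolates came from local hospitals.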

| Structure (SMILES) | MIC [µg/mL] |
| --- | --- |
| C[C@]12C[C@]34C[C@@H]1C[C@H](O2)[C@H]3[C@](C)(CCC(=O)Nc1c(O)ccc(C(=O)O)c1O)C(=O)C[C@@H]4SC(=O)c1ccccc1C(F)(F)F | 2 (≈ 3.09 µM) |
| C[C@]12C[C@]34C[C@@H]1C[C@H](O2)[C@H]3[C@](C)(CCC(=O)Nc1c(O)ccc(C(=O)O)c1O)C(=O)C[C@@H]4SC(=O)c1ccc2ccccc2c1 | 4 (≈ 6.35 µM) |

test system: Staphylococcus aureus; assay: Antibacterial activity against methicillin-resistant Staphylococcus aureus isolate 5 incubated overnight by agar dilution method; assay type: functional; how it was run: as §1

| Structure (SMILES) | MIC [µg/mL] |
| --- | --- |
| C[C@]12C[C@]34C[C@@H]1C[C@H](O2)[C@H]3[C@](C)(CCC(=O)Nc1c(O)ccc(C(=O)O)c1O)C(=O)C[C@@H]4SC(=O)c1ccccc1C(F)(F)F | 1 (≈ 1.54 µM) |
| C[C@]12C[C@]34C[C@@H]1C[C@H](O2)[C@H]3[C@](C)(CCC(=O)Nc1c(O)ccc(C(=O)O)c1O)C(=O)C[C@@H]4SC(=O)c1ccc2ccccc2c1 | 2 (≈ 3.18 µM) |

test system: Staphylococcus aureus; assay: Antibacterial activity against methicillin-sensitive Staphylococcus aureus isolate 4 incubated overnight by agar dilution method; assay type: functional; how it was run: as §1

| Structure (SMILES) | MIC [µg/mL] |
| --- | --- |
| C[C@]12C[C@]34C[C@@H]1C[C@H](O2)[C@H]3[C@](C)(CCC(=O)Nc1c(O)ccc(C(=O)O)c1O)C(=O)C[C@@H]4SC(=O)c1ccccc1C(F)(F)F | 1 (≈ 1.54 µM) |
| C[C@]12C[C@]34C[C@@H]1C[C@H](O2)[C@H]3[C@](C)(CCC(=O)Nc1c(O)ccc(C(=O)O)c1O)C(=O)C[C@@H]4SC(=O)c1ccc2ccccc2c1 | 0.5 (≈ 0.794 µM) |

test system: Staphylococcus aureus; assay: Antibacterial activity against methicillin-resistant Staphylococcus aureus isolate 8 incubated overnight by agar dilution method; assay type: functional; how it was run: as §1

| Structure (SMILES) | MIC [µg/mL] |
| --- | --- |
| C[C@]12C[C@]34C[C@@H]1C[C@H](O2)[C@H]3[C@](C)(CCC(=O)Nc1c(O)ccc(C(=O)O)c1O)C(=O)C[C@@H]4SC(=O)c1ccccc1C(F)(F)F | 1 (≈ 1.54 µM) |
| C[C@]12C[C@]34C[C@@H]1C[C@H](O2)[C@H]3[C@](C)(CCC(=O)Nc1c(O)ccc(C(=O)O)c1O)C(=O)C[C@@H]4SC(=O)c1ccc2ccccc2c1 | 1 (≈ 1.59 µM) |

test system: Staphylococcus aureus; assay: Antibacterial activity against methicillin-sensitive Staphylococcus aureus isolate 2 incubated overnight by agar dilution method; assay type: functional; how it was run: as §1

| Structure (SMILES) | MIC [µg/mL] |
| --- | --- |
| C[C@]12C[C@]34C[C@@H]1C[C@H](O2)[C@H]3[C@](C)(CCC(=O)Nc1c(O)ccc(C(=O)O)c1O)C(=O)C[C@@H]4SC(=O)c1ccccc1C(F)(F)F | 1 (≈ 1.54 µM) |
| C[C@]12C[C@]34C[C@@H]1C[C@H](O2)[C@H]3[C@](C)(CCC(=O)Nc1c(O)ccc(C(=O)O)c1O)C(=O)C[C@@H]4SC(=O)c1ccc2ccccc2c1 | 0.5 (≈ 0.794 µM) |

test system: Staphylococcus aureus; assay: Antibacterial activity against methicillin-resistant Staphylococcus aureus isolate 9 incubated overnight by agar dilution method; assay type: functional; how it was run: as §1

| Structure (SMILES) | MIC [µg/mL] |
| --- | --- |
| C[C@]12C[C@]34C[C@@H]1C[C@H](O2)[C@H]3[C@](C)(CCC(=O)Nc1c(O)ccc(C(=O)O)c1O)C(=O)C[C@@H]4SC(=O)c1ccccc1C(F)(F)F | 1 (≈ 1.54 µM) |
| C[C@]12C[C@]34C[C@@H]1C[C@H](O2)[C@H]3[C@](C)(CCC(=O)Nc1c(O)ccc(C(=O)O)c1O)C(=O)C[C@@H]4SC(=O)c1ccc2ccccc2c1 | 1 (≈ 1.59 µM) |

test system: Staphylococcus aureus; assay: Antibacterial activity against methicillin-resistant Staphylococcus aureus isolate 10 incubated overnight by agar dilution method; assay type: functional; how it was run: as §1

| Structure (SMILES) | MIC [µg/mL] |
| --- | --- |
| C[C@]12C[C@]34C[C@@H]1C[C@H](O2)[C@H]3[C@](C)(CCC(=O)Nc1c(O)ccc(C(=O)O)c1O)C(=O)C[C@@H]4SC(=O)c1ccccc1C(F)(F)F | 1 (≈ 1.54 µM) |
| C[C@]12C[C@]34C[C@@H]1C[C@H](O2)[C@H]3[C@](C)(CCC(=O)Nc1c(O)ccc(C(=O)O)c1O)C(=O)C[C@@H]4SC(=O)c1ccc2ccccc2c1 | 1 (≈ 1.59 µM) |

test system: Staphylococcus aureus; assay: Antibacterial activity against methicillin-sensitive Staphylococcus aureus isolate 1 incubated overnight by agar dilution method; assay type: functional; how it was run: as §1

| Structure (SMILES) | MIC [µg/mL] |
| --- | --- |
| C[C@]12C[C@]34C[C@@H]1C[C@H](O2)[C@H]3[C@](C)(CCC(=O)Nc1c(O)ccc(C(=O)O)c1O)C(=O)C[C@@H]4SC(=O)c1ccccc1C(F)(F)F | 1 (≈ 1.54 µM) |
| C[C@]12C[C@]34C[C@@H]1C[C@H](O2)[C@H]3[C@](C)(CCC(=O)Nc1c(O)ccc(C(=O)O)c1O)C(=O)C[C@@H]4SC(=O)c1ccc2ccccc2c1 | 1 (≈ 1.59 µM) |

test system: Staphylococcus aureus; assay: Antibacterial activity against Staphylococcus aureus ATCC 29213 incubated overnight by agar dilution method; assay type: functional; how it was run: as §1

| Structure (SMILES) | MIC [µg/mL] |
| --- | --- |
| C[C@]12C[C@]34C[C@@H]1C[C@H](O2)[C@H]3[C@](C)(CCC(=O)Nc1c(O)ccc(C(=O)O)c1O)C(=O)C[C@@H]4SC(=O)c1ccccc1C(F)(F)F | 2 (≈ 3.09 µM) |
| C[C@]12C[C@]34C[C@@H]1C[C@H](O2)[C@H]3[C@](C)(CCC(=O)Nc1c(O)ccc(C(=O)O)c1O)C(=O)C[C@@H]4SC(=O)c1ccc2ccccc2c1 | 2 (≈ 3.18 µM) |

test system: Staphylococcus aureus; assay: Antibacterial activity against methicillin-sensitive Staphylococcus aureus isolate 3 incubated overnight by agar dilution method; assay type: functional; how it was run: as §1

| Structure (SMILES) | MIC [µg/mL] |
| --- | --- |
| C[C@]12C[C@]34C[C@@H]1C[C@H](O2)[C@H]3[C@](C)(CCC(=O)Nc1c(O)ccc(C(=O)O)c1O)C(=O)C[C@@H]4SC(=O)c1ccccc1C(F)(F)F | 1 (≈ 1.54 µM) |
| C[C@]12C[C@]34C[C@@H]1C[C@H](O2)[C@H]3[C@](C)(CCC(=O)Nc1c(O)ccc(C(=O)O)c1O)C(=O)C[C@@H]4SC(=O)c1ccc2ccccc2c1 | 0.5 (≈ 0.794 µM) |

test system: Staphylococcus aureus; assay: Antibacterial activity against methicillin-resistant Staphylococcus aureus isolate 6 incubated overnight by agar dilution method; assay type: functional; how it was run: as §1

| Structure (SMILES) | MIC [µg/mL] |
| --- | --- |
| C[C@]12C[C@]34C[C@@H]1C[C@H](O2)[C@H]3[C@](C)(CCC(=O)Nc1c(O)ccc(C(=O)O)c1O)C(=O)C[C@@H]4SC(=O)c1ccccc1C(F)(F)F | 1 (≈ 1.54 µM) |
| C[C@]12C[C@]34C[C@@H]1C[C@H](O2)[C@H]3[C@](C)(CCC(=O)Nc1c(O)ccc(C(=O)O)c1O)C(=O)C[C@@H]4SC(=O)c1ccc2ccccc2c1 | 1 (≈ 1.59 µM) |

test system: Staphylococcus aureus; assay: Antibacterial activity against methicillin-resistant Staphylococcus aureus isolate 11 incubated overnight by agar dilution method; assay type: functional; how it was run: as §1

| Structure (SMILES) | MIC [µg/mL] |
| --- | --- |
| C[C@]12C[C@]34C[C@@H]1C[C@H](O2)[C@H]3[C@](C)(CCC(=O)Nc1c(O)ccc(C(=O)O)c1O)C(=O)C[C@@H]4SC(=O)c1ccccc1C(F)(F)F | 4 (≈ 6.18 µM) |
| C[C@]12C[C@]34C[C@@H]1C[C@H](O2)[C@H]3[C@](C)(CCC(=O)Nc1c(O)ccc(C(=O)O)c1O)C(=O)C[C@@H]4SC(=O)c1ccc2ccccc2c1 | 4 (≈ 6.35 µM) |
